Source: paper PMC3513776 (Journal of molecular recognition : JMR, 2012)

Assays:
A variant of human AGP = A variant of human AGP (Homo sapiens, UniProt P19652); test: ITC of drug binding to the separated A variant of AGP; settings: 30°C
[1] = molecular target: F1*S variant of human AGP (Homo sapiens, UniProt P02763); test: ITC of drug binding to the separated F1*S variant of AGP; settings: 30°C
Procedure, shortened: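 F1*S variant resolved from re-purified commercial human AGP on copper(II) IMAC (20 mM HEPES pH 7.4 load; 0→100% 300 mM imidazole, 1 mL/min). Degassed protein (140 μM, 20 mM HEPES pH 7.4) titrated with 5→16 mM drug in dialysate, 240 s intervals, 360 rpm, 30°C. Drug-into-buffer dilution heat subtracted. Integrated peaks vs molar ratio fitted by Marquardt for n, Ka, ΔH.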

[2] = cited from earlier work
[3] = system: A and F1*S variants of human AGP; settings: cited from earlier work
human AGP = test: Isothermal titration calorimetry; type: binding; settings: ITC, 30°C, heterogeneous AGP preparation

CN(C)CCC=C1c2ccccc2CCc2ccccc21 [amitriptyline]
thermodynamic binding signature (A variant of human AGP; A variant): dominant favorable entropy gain and a smaller, albeit favorable enthalpy gain | greater affinity for the A variant compared to the F1*S variant (A variant of human AGP; separated variants): 4 fold | thermodynamic binding signature ([1]; F1*S variant): comparable enthalpy and entropy gains | lower binding affinity of the F1*S variant (vs A variant) ([1]; separated variants): 4 fold | pKa of the N,N-dimethylpropan-1-amine side chain [2]: 9.2 | difference in affinity between A and F1*S [3]: > 20 fold

CN(C)CCCN1c2ccccc2Sc2ccc(Cl)cc21 [chlorpromazine]
binding energetics, A versus F1*S variant (A variant of human AGP; separated variants): comparable for both variants | affinity for both variants [3]: comparable

CC(C)N(CCC(C(N)=O)(c1ccccc1)c1ccccn1)C(C)C (stereo not drawn) [disopyramide]
affinity for the F1*S [3]: very low | variant selectivity of binding [3]: selectively bind to the A variant

CN(C)CC/C=C1\c2ccccc2CSc2ccccc21 [dothepin]
lower affinity for AGP compared to amitriptyline (human AGP): ~ 2.5 fold

CN1CCN2c3ccccc3Cc3ccccc3C2C1 (stereo not drawn) [miaserine]
lower affinity for AGP compared to amitriptyline (human AGP): ~ 6 fold
